How the values were obtained:
Format in all cases: functional
Parameters in all cases: concentration or dose not given beside the values
Rattus norvegicus [1] = species: Rattus norvegicus; test: Activity to induce the elevation of triglycerides of male Wistar rats
Procedure, shortened: (§1)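 Wistar rats on normal diet; groups were vehicle control, an internal-standard diphosphonate, and test compounds. Dosed daily for 4 days; diphosphonates were dissolved in water or suspended in 1% (carboxymethyl)cellulose, 4 mL/kg. On day 5, after overnight fast, rats were killed under ether. EDTA plasma was assayed enzymatically for HDL-C after heparin-CaCl2 precipitation of VLDL/LDL, phospholipids, triglycerides and α/β-cholesterol ratio. Results are given as % of control.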

Rattus norvegicus [2] = species: Rattus norvegicus; test: Activity to induce the elevation of phospholipids of male Wistar rats; procedure, shortened: as §1
Rattus norvegicus [3] = species: Rattus norvegicus; test: Activity to induce the elevation of HDL(High Density Lipoproteins)-Cholesterol of male Wistar rats; procedure, shortened: as §1
Rattus norvegicus [4] = species: Rattus norvegicus; test: Activity to induce the elevation of alpha/beta cholesterol ratio of male Wistar rats; procedure, shortened: as §1

Row | SMILES | Percent change in plasma triglycerides versus control (Rattus norvegicus [1]) [%] | Plasma phospholipids, % change versus control (Rattus norvegicus [2]) [%] | HDL-cholesterol change relative to control (%) (Rattus norvegicus [3]) | Percent change in alpha/beta cholesterol ratio versus control (Rattus norvegicus [4]) [%]
1 | CCCCOP(=O)(OCCCC)OC(c1ccc(Cl)cc1)P(=O)(OCCCC)OCCCC (stereo not drawn) | -11 | 13 | -10 | -53
2 | COP(=O)(OC)C(Cc1ccc(Cl)cc1)P(=O)(OC)OC | 62 | 51 | 38 | 75
3 | COP(=O)(OC)C(CCCc1ccccc1)P(=O)(OC)OC | 42 | 33 | 52 | 49
4 | COP(=O)(OC)OC(c1cccc(Cl)c1)P(=O)(OC)OC (stereo not drawn) | -37 | 14 | 56 | 69
5 | COP(=O)(OC)C(O)(c1ccc2ccccc2c1)P(=O)(OC)OC | 24 | 25 | 35 | 51
6 | COP(=O)(OC)OC(c1cccc(Br)c1)P(=O)(OC)OC (stereo not drawn) | 14 | 3 | 28 | 71
7 | COP(=O)(OC)C(O)(c1ccc(C(=O)c2ccc(Cl)cc2)cc1)P(=O)(OC)OC | -16 | 39 | 22 | 46
8 | COP(=O)(OC)C(CCCOc1ccccc1)P(=O)(OC)OC | 2 | -11 | 6 | -13
9 | COP(=O)(OC)C(O)(C(C)(C)Oc1ccc(Cl)cc1)P(=O)(OC)OC | -33 | 26 | 8 | -8
10 | O=P(O)(O)C(Cc1ccc(Cl)cc1)P(=O)(O)O | -146 | 0 |  | -40
11 | COP(=O)(OC)OC(C1CCCCC1)P(=O)(OC)OC (stereo not drawn) | -46 | 0 | 5 | -20
12 | O=P(O)(O)C(CCCOc1ccccc1)P(=O)(O)O | -7 | -6 | -18 | -57
13 | COP(=O)(OC)OC(c1ccc(F)cc1)P(=O)(OC)OC (stereo not drawn) | -9 | 2 | 40 | 81
14 | COP(=O)(OC)C(O)(c1ccccc1)P(=O)(OC)OC | 4 | 57 | 13 | 80
15 | COP(=O)(OC)OC(c1cc(C)ccc1C)P(=O)(OC)OC (stereo not drawn) | -3 | -16 | 10 | 15
16 | COP(=O)(O)C(CCCc1ccccc1)P(=O)(O)OC (stereo not drawn) | 9 | 11 | -9 | -23
17 | CCOP(=O)(OCC)OC(c1ccc(Cl)cc1)P(=O)(OCC)OCC (stereo not drawn) | 8 | 16 | 15 | -6
18 | COP(=O)(O)C(Cc1ccc(Cl)cc1)P(=O)(O)OC (stereo not drawn) | -30 | 6 | 27 | -20
19 | COP(=O)(OC)OC(c1ccc(C(F)(F)F)cc1)P(=O)(OC)OC (stereo not drawn) | 4 | 3 | 22 | 29
20 | CC(C)OP(=O)(OC(C)C)OC(c1ccc(Cl)cc1)P(=O)(OC(C)C)OC(C)C (stereo not drawn) | -37 | -20 | -34 | -46

Row | SMILES | Percent change in plasma triglycerides versus control (Rattus norvegicus [1]) [%] | Plasma phospholipids, % change versus control (Rattus norvegicus [2]) [%] | HDL-cholesterol change relative to control (%) (Rattus norvegicus [3]) | Percent change in alpha/beta cholesterol ratio versus control (Rattus norvegicus [4]) [%]
21 | CCOP(=O)(OCC)C(Cc1ccccc1)P(=O)(OCC)OCC | -47 | 5 | 5 | 28
22 | COP(=O)(OC)OC(C(C)(C)Cc1ccc(Cl)cc1)P(=O)(OC)OC (stereo not drawn) | -19 | -27 | -30 | -38
23 | COP(=O)(OC)C(O)(C(C)(C)C)P(=O)(OC)OC | 24 | -43 | 0 | 32
24 | COP(=O)(OC)OC(C(C)(C)c1ccc(Cl)cc1)P(=O)(OC)OC (stereo not drawn) | -7 | 37 | 56 | 59
25 | CCCCOP(=O)(OCCCC)C(Cc1ccc(Cl)cc1)P(=O)(OCCCC)OCCCC | 1 | 6 | 0 | 2
26 | COc1ccc(C(OP(=O)(OC)OC)P(=O)(OC)OC)cc1 (stereo not drawn) | 41 | -3 | 0 | 2
27 | COP(=O)(OC)C(CCc1ccccc1)P(=O)(OC)OC | 22 | 16 | 40 | 82
28 | CCOP(=O)(OCC)C(CCCc1ccccc1)P(=O)(OCC)OCC | 46 | 17 | 62 | 33
29 | CCOP(=O)(OCC)C(Cc1ccc(Cl)cc1)P(=O)(OCC)OCC | 8 | 23 | 26 | 22
30 | COP(=O)(OC)C(Cc1ccccc1)P(=O)(OC)OC | -3 | 25 | 32 | 22
31 | COP(=O)(OC)OC(c1ccc(-c2ccccc2)cc1)P(=O)(OC)OC (stereo not drawn) | 0 | 18 | 24 | 40
32 | COP(=O)(OC)C(O)(c1ccc(-c2ccccc2)cc1)P(=O)(OC)OC | 5 | 1 | 74 | 5
33 | CCCOP(=O)(OCCC)OC(c1ccc(Cl)cc1)P(=O)(OCCC)OCCC (stereo not drawn) | -17 | 4 | -6 | 4
34 | COP(=O)(OC)OC(C(C)(C)c1ccccc1)P(=O)(OC)OC (stereo not drawn) | 36 | 15 | 33 | 25
35 | COP(=O)(OC)OC(c1ccccc1Cl)P(=O)(OC)OC (stereo not drawn) | -42 | 22 |  | 34
36 | COP(=O)(OC)OC(c1ccc(C)cc1)P(=O)(OC)OC (stereo not drawn) | -33 | -8 | 4 | 47
37 | COP(=O)(OC)C(O)(c1ccc(C)cc1)P(=O)(OC)OC | 43 | 19 | 19 | 68
38 | COP(=O)(OC)OC(c1ccc2ccccc2c1)P(=O)(OC)OC (stereo not drawn) | 28 | 27 | 47 | 134
39 | COP(=O)(OC)OC(c1ccc(C(=O)c2ccc(Cl)cc2)cc1)P(=O)(OC)OC (stereo not drawn) | 0 | 53 | 33 | 55
40 | COP(=O)(OC)OC(CC(C)(C)C)P(=O)(OC)OC (stereo not drawn) | -9 | 18 | 47 | 44

Reference: ChEMBL document CHEMBL1123811, “gem-Diphosphonate and gem-phosphonate-phosphate compounds with specific high density lipoprotein inducing activity” (1987)
